How the values were obtained:
Set-up in all cases: dose 5 mg/kg, dosed compound name [14C]CS-1036, route oral
Conditions in all cases: in vivo
[1] = Drug uptake in albino F344/DuCrlCrlj rat testis at 5 mg/kg, po after 168 hrs by liquid scintillation counting; type: ADME, organism-based
Plasma [2] = test: Drug uptake in albino F344/DuCrlCrlj rat plasma assessed as ng equivalent of CS-1036 at 5 mg/kg, po after 168 hrs by liquid scintillation counting; type: ADME, organism-based
Plasma [3] = test: Drug uptake in albino F344/DuCrlCrlj rat plasma assessed as ng equivalent of CS-1036 at 5 mg/kg, po after 1 hr by liquid scintillation counting; type: ADME, organism-based
[4] = Drug uptake in albino F344/DuCrlCrlj rat thyroid gland at 5 mg/kg, po after 336 hrs by liquid scintillation counting; type: ADME, organism-based
Aorta [5] = test: Drug uptake in albino F344/DuCrlCrlj rat aorta at 5 mg/kg, po after 4 hrs by liquid scintillation counting; type: ADME, organism-based
Lung [6] = test: Drug uptake in albino F344/DuCrlCrlj rat lung at 5 mg/kg, po after 4 hrs by liquid scintillation counting; type: ADME, organism-based
Cerebrum [7] = test: Drug uptake in albino F344/DuCrlCrlj rat cerebrum at 5 mg/kg, po after 72 hrs by liquid scintillation counting; type: ADME, organism-based
Summary of the method: (§1)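 Single oral [14C]CS-1036 at 5 mg/kg was given to male rats (159–167 g; n = 3). Cerebrum was collected after aortic bleeding at 1, 4, 8, 24, 72, 168 or 336 h, weighed, and homogenized in 2 volumes of saline. A 0.5 ml aliquot was solubilized in Soluene-350 and counted by LSC with external-standard correction. Results are in ng equivalent/g tissue from specific activity and sample weight.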

[8] = Drug uptake in albino F344/DuCrlCrlj rat brown fat assessed as ng equivalent of CS-1036 at 5 mg/kg, po after 1 hr by liquid scintillation counting; type: ADME, organism-based, Brown adipose tissue
[9] = Drug uptake in albino F344/DuCrlCrlj rat thyroid gland assessed as ng equivalent of CS-1036 at 5 mg/kg, po after 1 hr by liquid scintillation counting; type: ADME, organism-based
Harderian gland [10] = test: Drug uptake in albino F344/DuCrlCrlj rat harderian gland assessed as ng equivalent of CS-1036 at 5 mg/kg, po after 336 hrs by liquid scintillation counting; type: ADME, organism-based
[11] = Drug uptake in albino F344/DuCrlCrlj rat urinary bladder assessed as ng equivalent of CS-1036 at 5 mg/kg, po after 72 hrs by liquid scintillation counting; type: ADME, organism-based
Aorta [12] = test: Drug uptake in albino F344/DuCrlCrlj rat aorta assessed as ng equivalent of CS-1036 at 5 mg/kg, po after 1 hr by liquid scintillation counting; type: ADME, organism-based
Cerebellum = test: Drug uptake in albino F344/DuCrlCrlj rat cerebellum assessed as ng equivalent of CS-1036 at 5 mg/kg, po after 168 hrs by liquid scintillation counting; type: ADME, organism-based
Pancreas [13] = test: Drug uptake in albino F344/DuCrlCrlj rat pancreas at 5 mg/kg, po after 8 hrs by liquid scintillation counting; type: ADME, organism-based
[14] = Drug uptake in albino F344/DuCrlCrlj rat bone marrow at 5 mg/kg, po after 8 hrs by liquid scintillation counting; type: ADME, organism-based
Spleen [15] = test: Drug uptake in albino F344/DuCrlCrlj rat spleen at 5 mg/kg, po after 72 hrs by liquid scintillation counting; type: ADME, organism-based
[16] = Drug uptake in albino F344/DuCrlCrlj rat thyroid gland assessed as ng equivalent of CS-1036 at 5 mg/kg, po after 24 hrs by liquid scintillation counting; type: ADME, organism-based
Heart = test: Drug uptake in albino F344/DuCrlCrlj rat heart assessed as ng equivalent of CS-1036 at 5 mg/kg, po after 72 hrs by liquid scintillation counting; type: ADME, organism-based
Pancreas [17] = test: Drug uptake in albino F344/DuCrlCrlj rat pancreas assessed as ng equivalent of CS-1036 at 5 mg/kg, po after 168 hrs by liquid scintillation counting; type: ADME, organism-based
Spleen [18] = test: Drug uptake in albino F344/DuCrlCrlj rat spleen at 5 mg/kg, po after 168 hrs by liquid scintillation counting; type: ADME, organism-based
Cerebrum [19] = test: Drug uptake in albino F344/DuCrlCrlj rat cerebrum assessed as ng equivalent of CS-1036 at 5 mg/kg, po after 168 hrs by liquid scintillation counting; type: ADME, organism-based; summary of the method: as §1
[20] = Drug uptake in albino F344/DuCrlCrlj rat trachea assessed as ng equivalent of CS-1036 at 5 mg/kg, po after 8 hrs by liquid scintillation counting; type: ADME, organism-based
[21] = Drug uptake in albino F344/DuCrlCrlj rat mandibular gland assessed as ng equivalent of CS-1036 at 5 mg/kg, po after 8 hrs by liquid scintillation counting; type: ADME, organism-based
Pancreas [22] = test: Drug uptake in albino F344/DuCrlCrlj rat pancreas at 5 mg/kg, po after 1 hr by liquid scintillation counting; type: ADME, organism-based
Zone of skin [23] = test: Drug uptake in albino F344/DuCrlCrlj rat skin assessed as ng equivalent of CS-1036 at 5 mg/kg, po after 72 hrs by liquid scintillation counting; type: ADME, organism-based
Liver = test: Drug uptake in albino F344/DuCrlCrlj rat liver assessed as ng equivalent of CS-1036 at 5 mg/kg, po after 8 hrs by liquid scintillation counting; type: ADME, organism-based
Small intestine [24] = test: Drug uptake in albino F344/DuCrlCrlj rat small intestine assessed as ng equivalent of CS-1036 at 5 mg/kg, po after 24 hrs by liquid scintillation counting; type: ADME, organism-based
Pancreas [25] = test: Drug uptake in albino F344/DuCrlCrlj rat pancreas at 5 mg/kg, po after 4 hrs by liquid scintillation counting; type: ADME, organism-based
Harderian gland [26] = test: Drug uptake in albino F344/DuCrlCrlj rat harderian gland assessed as ng equivalent of CS-1036 at 5 mg/kg, po after 168 hrs by liquid scintillation counting; type: ADME, organism-based
Lung [27] = test: Drug uptake in albino F344/DuCrlCrlj rat lung assessed as ng equivalent of CS-1036 at 5 mg/kg, po after 24 hrs by liquid scintillation counting; type: ADME, organism-based
Small intestine [28] = test: Drug uptake in albino F344/DuCrlCrlj rat small intestine at 5 mg/kg, po after 168 hrs by liquid scintillation counting; type: ADME, organism-based
[29] = Drug uptake in albino F344/DuCrlCrlj rat skeletal muscle assessed as ng equivalent of CS-1036 at 5 mg/kg, po after 8 hrs by liquid scintillation counting; type: ADME, organism-based, Muscle tissue
Cerebrum [30] = test: Drug uptake in albino F344/DuCrlCrlj rat cerebrum assessed as ng equivalent of CS-1036 at 5 mg/kg, po after 72 hrs by liquid scintillation counting; type: ADME, organism-based; summary of the method: as §1
Zone of skin [31] = test: Drug uptake in albino F344/DuCrlCrlj rat skin assessed as ng equivalent of CS-1036 at 5 mg/kg, po after 336 hrs by liquid scintillation counting; type: ADME, organism-based
Stomach = test: Drug uptake in albino F344/DuCrlCrlj rat stomach assessed as ng equivalent of CS-1036 at 5 mg/kg, po after 4 hrs by liquid scintillation counting; type: ADME, organism-based
[32] = Drug uptake in albino F344/DuCrlCrlj rat bone marrow at 5 mg/kg, po after 336 hrs by liquid scintillation counting; type: ADME, organism-based

SMILES: C[C@H]1O[C@@H](O[C@H]2[C@H](O)[C@@H](O)[C@@H](O[14C@H]3[14C@H](O)[14CH2]N[14C@@H]3[14CH2]O)O[C@@H]2CO)[C@H](O)[C@@H](O)[C@@H]1O
- Radiolabel recovery [1]: 9.95 ngequiv/g
- Radiolabel recovery (Plasma [2]): 1.65 ngequiv/ml
- Radiolabel recovery (Plasma [3]): 12.7 ngequiv/ml
- Radiolabel recovery [4]: 14.5 ngequiv/g
- Radiolabel recovery (Aorta [5]): 23.9 ngequiv/g
- Radiolabel recovery (Lung [6]): 37.8 ngequiv/g
- Radiolabel recovery (Cerebrum [7]): 8.91 ngequiv/g
- Radiolabel recovery [8]: 4.1 ngequiv/g
- Radiolabel recovery [9]: 7.2 ngequiv/g
- Radiolabel recovery (Harderian gland [10]): 2.33 ngequiv/g
- Radiolabel recovery [11]: 6.8 ngequiv/g
- Radiolabel recovery (Aorta [12]): 15.9 ngequiv/g
- Radiolabel recovery (Cerebellum): 3.37 ngequiv/g
- Radiolabel recovery (Pancreas [13]): 325 ngequiv/g
- Radiolabel recovery [14]: 75 ngequiv/g
- Radiolabel recovery (Spleen [15]): 70.6 ngequiv/g
- Radiolabel recovery [16]: 20 ngequiv/g
- Radiolabel recovery (Heart): 9.2 ngequiv/g
- Radiolabel recovery (Pancreas [17]): 5.8 ngequiv/g
- Radiolabel recovery (Spleen [18]): 18.3 ngequiv/g
- Radiolabel recovery (Cerebrum [19]): 3.11 ngequiv/g
- Radiolabel recovery [20]: 17.8 ngequiv/g
- Radiolabel recovery [21]: 24 ngequiv/g
- Radiolabel recovery (Pancreas [22]): 102 ngequiv/g
- Radiolabel recovery (Zone of skin [23]): 48.7 ngequiv/g
- Radiolabel recovery (Liver): 116 ngequiv/g
- Radiolabel recovery (Small intestine [24]): 7.5 ngequiv/g
- Radiolabel recovery (Pancreas [25]): 249 ngequiv/g
- Radiolabel recovery (Harderian gland [26]): 9 ngequiv/g
- Radiolabel recovery (Lung [27]): 12.8 ngequiv/g
- Radiolabel recovery (Small intestine [28]): 13 ngequiv/g
- Radiolabel recovery [29]: 11.2 ngequiv/g
- Radiolabel recovery (Cerebrum [30]): 4.88 ngequiv/g
- Radiolabel recovery (Zone of skin [31]): 16.4 ngequiv/g
- Radiolabel recovery (Stomach): 41 ngequiv/g
- Radiolabel recovery [32]: 26.2 ngequiv/g

— ChEMBL document CHEMBL3526002, “Tissue distribution and identification of radioactivity components at elimination phase after oral administration of [¹⁴C]CS-1036, an α-amylase inhibitor, to rats” (Drug Metab Dispos, 2013)
